Measured values reported in ChEMBL document CHEMBL4622947, “Synthesis and anti-inflammatory activity of 2-oxo-2H-chromenyl and 2H-chromenyl-5-oxo-2,5-dihydrofuran-3-carboxylates” (Bioorg Med Chem Lett, 2020).
pIC50: −log10 of the molar value. Active and inactive are the calls of the source. No cut-off for these calls is given here.

Key:
U-937 [1] = test: Antiinflammatory activity in human U937 cells assessed as inhibition of PMA/LPS-stimulated IL-6 production at 20 uM after 24 hrs by ELISA; type: functional, cell-based
[2] = Cytotoxicity against human U937 cells assessed as cell viability at 20 uM relative to control; type: cell-based, U-937; conditions: read-out: Activity
U-937 [3] = test: Antiinflammatory activity in human U937 cells assessed as inhibition of PMA/LPS-stimulated TNFalpha production at 20 uM after 24 hrs by ELISA relative to control; type: functional; conditions: U-937, 24 h
Procedure, shortened: (§1)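 TNF-α from U937 cells was quantified by ELISA. Percent inhibition was read at 20 μM, and IC50 (μM) was reported as mean ± error.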

U-937 [4] = test: Antiinflammatory activity in human U937 cells assessed as inhibition of PMA/LPS-stimulated TNFalpha production after 24 hrs by ELISA; type: functional, cell-based; conditions: U-937, 24 h; procedure, shortened: as §1
Mus musculus [5] = test: Antiinflammatory activity in BALB/c mouse assessed as inhibition of LPS-induced IL6 production at 100 mg/kg, administered for 3 days followed by LPS stimulation by ELISA; type: functional, organism-based
Procedure, shortened: (§2)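 BALB/c mice were pre-treated with 100 mg/kg test compound for three consecutive days, then challenged with LPS at 10 mg/kg IP. Serum TNF-α and IL-6 were measured by ELISA and compared with LPS-only and vehicle control groups. Values are mean ± S.E.M., n = 5.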

Mus musculus [6] = test: Antiinflammatory activity in BALB/c mouse assessed as inhibition of LPS-induced TNFalpha production at 100 mg/kg, administered for 3 days followed by LPS stimulation by ELISA; type: functional, organism-based; procedure, shortened: as §2
U-937 [7] = test: Antiinflammatory activity in human U937 cells assessed as inhibition of PMA/LPS-stimulated TNFalpha production at 1 uM after 24 hrs by ELISA relative to control; type: functional; conditions: U-937, 24 h

COC(=O)C1=C(OC)C(=O)OC1c1c(Cl)c2cc(C)cc(C)c2oc1=O (configuration not stated)
inhibition (U-937 [1]): inactive | viability at 20 µM [2]: 86.1% | inhibition at 20 µM (U-937 [3]): 44.9%

CCOC(=O)C1=C(OCC)C(=O)OC1C1=C(Cl)c2cc(Cl)ccc2OC1 (configuration not stated)
pIC50 (U-937 [4]): 4.97 | inhibition (U-937 [1]): inactive | viability at 20 µM [2]: 79.4% | inhibition at 20 µM (U-937 [3]): 75.9%

CCOC(=O)C1=C(OCC)C(=O)OC1C1=C(Cl)c2ccccc2OC1 (configuration not stated)
inhibition (U-937 [1]): inactive | viability at 20 µM [2]: 88.9% | inhibition at 20 µM (U-937 [3]): 50.6%

CCOC(=O)C1=C(OCC)C(=O)OC1C1=C(Cl)c2ccc3ccccc3c2OC1 (configuration not stated)
inhibition (U-937 [1]): inactive | viability at 20 µM [2]: 83.6% | inhibition at 20 µM (U-937 [3]): 4.1%

COC(=O)C1=C(OC)C(=O)OC1C1=C(Cl)c2cc(Cl)ccc2OC1 (configuration not stated)
inhibition (U-937 [1]): inactive | viability at 20 µM [2]: 84.6% | inhibition at 20 µM (U-937 [3]): 19.4%

CCOC(=O)C1=C(OCC)C(=O)OC1c1c(Cl)c2cc(C)c(C)cc2oc1=O (configuration not stated)
inhibition (U-937 [1]): inactive | viability at 20 µM [2]: 79% | inhibition at 20 µM (U-937 [3]): 26.8%

COC(=O)C1=C(OC)C(=O)OC1c1c(Cl)c2ccccc2oc1=O (configuration not stated)
inhibition (U-937 [1]): inactive | viability at 20 µM [2]: 78.3% | inhibition at 20 µM (U-937 [3]): 27.1%

COC(=O)C1=C(OC)C(=O)OC1c1c(Cl)c2cc(C)c(C)cc2oc1=O (configuration not stated)
inhibition (U-937 [1]): inactive | viability at 20 µM [2]: 75.9% | inhibition at 20 µM (U-937 [3]): 34.9%

COC(=O)C1=C(OC)C(=O)OC1C1=C(Cl)c2c(ccc(C)c2C)OC1 (configuration not stated)
inhibition (Mus musculus [5]): Active | inhibition (Mus musculus [6]): Active | pIC50 (U-937 [4]): 6.85 | inhibition (U-937 [1]): inactive | viability at 20 µM [2]: 92.1% | inhibition at 20 µM (U-937 [3]): 70.4%

CCOC(=O)C1=C(OCC)C(=O)OC1c1c(Cl)c2cc(Cl)ccc2oc1=O (configuration not stated)
inhibition (Mus musculus [5]): Active | inhibition (Mus musculus [6]): Active | pIC50 (U-937 [4]): 6.37 | inhibition (U-937 [1]): inactive | viability at 20 µM [2]: 90.7% | inhibition at 20 µM (U-937 [3]): 97.1%

COC(=O)C1=C(OC)C(=O)OC1C1=C(Cl)c2cc(Br)ccc2OC1 (configuration not stated)
pIC50 (U-937 [4]): 4.89 | inhibition (U-937 [1]): inactive | viability at 20 µM [2]: 94.3% | inhibition at 20 µM (U-937 [3]): 80.2%

CCOC(=O)C1=C(OCC)C(=O)OC1C1=C(Cl)c2cc(Br)ccc2OC1 (configuration not stated)
pIC50 (U-937 [4]): 5.49 | inhibition (U-937 [1]): inactive | viability at 20 µM [2]: 87.2% | inhibition at 20 µM (U-937 [3]): 73.3%

CCOC(=O)C1=C(OCC)C(=O)OC1c1c(Cl)c2cc(-c3ccccc3)ccc2oc1=O (configuration not stated)
inhibition (U-937 [1]): inactive | viability at 20 µM [2]: 83.1% | inhibition at 20 µM (U-937 [3]): 20%

CCOC(=O)C1=C(OCC)C(=O)OC1c1c(Cl)c2cc(Br)ccc2oc1=O (configuration not stated)
pIC50 (U-937 [4]): 7.33 | inhibition (U-937 [1]): inactive | viability at 20 µM [2]: 83% | inhibition at 20 µM (U-937 [3]): 91%

CCOC(=O)C1=C(OCC)C(=O)OC1C1=C(Cl)c2c(ccc(C)c2C)OC1 (configuration not stated)
inhibition (U-937 [1]): inactive | viability at 20 µM [2]: 85.2% | inhibition at 20 µM (U-937 [3]): 29.7%

COC(=O)C1=C(OC)C(=O)OC1C1=C(Cl)c2ccc(C)c(C)c2OC1 (configuration not stated)
inhibition (U-937 [1]): inactive | viability at 20 µM [2]: 93.8% | inhibition at 20 µM (U-937 [3]): 45.7%

CCOC(=O)C1=C(OCC)C(=O)OC1c1c(Cl)c2ccccc2oc1=O (configuration not stated)
inhibition (U-937 [1]): inactive | viability at 20 µM [2]: 75.9% | inhibition at 20 µM (U-937 [3]): 40.7%

C[C@]12C=CC(=O)C=C1CC[C@@H]1[C@@H]2[C@@H](O)C[C@@]2(C)[C@H]1CC[C@]2(O)C(=O)CO [PREDNISOLONE]
inhibition at 1 µM (U-937 [7]): 98% | pIC50 (U-937 [4]): 7.48

CCOC(=O)C1=C(OCC)C(=O)OC1C1=C(Cl)c2cc(C)c(C)cc2OC1 (configuration not stated)
pIC50 (U-937 [4]): 4.95 | inhibition (U-937 [1]): inactive | viability at 20 µM [2]: 93.4% | inhibition at 20 µM (U-937 [3]): 96.1%

COC(=O)C1=C(OC)C(=O)OC1C1=C(Cl)c2ccccc2OC1 (configuration not stated)
pIC50 (U-937 [4]): 4.73 | inhibition (U-937 [1]): inactive | viability at 20 µM [2]: 88.1% | inhibition at 20 µM (U-937 [3]): 95.5%

COC(=O)C1=C(OC)C(=O)OC1C1=C(Cl)c2ccc3ccccc3c2OC1 (configuration not stated)
inhibition (U-937 [1]): inactive | viability at 20 µM [2]: 80.2% | inhibition at 20 µM (U-937 [3]): 29.1%

COC(=O)C1=C(OC)C(=O)OC1C1=C(Cl)c2cc(C)ccc2OC1 (configuration not stated)
inhibition (U-937 [1]): inactive | viability at 20 µM [2]: 88.5% | inhibition at 20 µM (U-937 [3]): 35.6%

CCOC(=O)C1=C(OCC)C(=O)OC1c1c(Cl)c2cc(C)ccc2oc1=O (configuration not stated)
inhibition (U-937 [1]): inactive | viability at 20 µM [2]: 79.8% | inhibition at 20 µM (U-937 [3]): 32.3%

CCOC(=O)C1=C(OCC)C(=O)OC1C1=C(Cl)c2ccc(C)c(C)c2OC1 (configuration not stated)
inhibition (U-937 [1]): inactive | viability at 20 µM [2]: 89.9% | inhibition at 20 µM (U-937 [3]): 23.3%

CCOC(=O)C1=C(OCC)C(=O)OC1C1=C(Cl)c2cc(C)ccc2OC1 (configuration not stated)
inhibition (U-937 [1]): inactive | viability at 20 µM [2]: 81.6% | inhibition at 20 µM (U-937 [3]): 6.4%

COC(=O)C1=C(OC)C(=O)OC1C1=C(Cl)c2cc(C)c(C)cc2OC1 (configuration not stated)
inhibition (U-937 [1]): inactive | viability at 20 µM [2]: 90.7% | inhibition at 20 µM (U-937 [3]): 49.7%

COC(=O)C1=C(OC)C(=O)OC1c1c(Cl)c2cc(C)ccc2oc1=O (configuration not stated)
inhibition (U-937 [1]): inactive | viability at 20 µM [2]: 84.3% | inhibition at 20 µM (U-937 [3]): 14.8%

COC(=O)C1=C(OC)C(=O)OC1c1c(Cl)c2cc(Cl)ccc2oc1=O (configuration not stated)
pIC50 (U-937 [4]): 5.20 | inhibition (U-937 [1]): inactive | viability at 20 µM [2]: 93.1% | inhibition at 20 µM (U-937 [3]): 75%

COC(=O)C1=C(OC)C(=O)OC1c1c(Cl)c2cc(-c3ccccc3)ccc2oc1=O (configuration not stated)
inhibition (U-937 [1]): inactive | viability at 20 µM [2]: 82.3% | inhibition at 20 µM (U-937 [3]): 44.2%

COC(=O)C1=C(OC)C(=O)OC1c1c(Cl)c2cc(Br)ccc2oc1=O (configuration not stated)
pIC50 (U-937 [4]): 7.15 | inhibition (U-937 [1]): inactive | viability at 20 µM [2]: 85.3% | inhibition at 20 µM (U-937 [3]): 76.9%

CCOC(=O)C1=C(OCC)C(=O)OC1c1c(Cl)c2cc(C)cc(C)c2oc1=O (configuration not stated)
pIC50 (U-937 [4]): 5.96 | inhibition (U-937 [1]): inactive | viability at 20 µM [2]: 96.8% | inhibition at 20 µM (U-937 [3]): 80.2%
